Screens (PubChem BioAssay)
GRIN3A LBD mod = binders of NR3A ligand-binding domain, primary screen, biophysical, differential scanning fluorimetry, uHTS | NR3A LBD differential scanning fluorimetry, Tm shift; 0% = protein alone, 100% = glycine-bound protein | AID 1259313, 2017 | Tm shift relative to glycine control, % at 25 µM | Glutamate receptor ionotropic, NMDA 3A (GRIN3A) ligand-binding domain | hit rate 2.5% among 340,000;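 active = melting temperature shift of at least 10% of the positive control shift, at one fixed dose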
CHOP inhibitor = inhibitors of CHOP promoter induction, primary screen, cell-based, unfolded protein response, luciferase reporter | AID 2732, 2010 | hit rate 3.8% among 220,000 | CHO-K1 CHOP-promoter luciferase, tunicamycin-induced, 15-18 h | inhibition, % at 10 µM;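 active = compounds that reduced the stress-induced luciferase reporter signal by more than about 70% of percent inhibition, limit read from the data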;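 also: 0% = tunicamycin plus vehicle and 100% = wells without tunicamycin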
CSC inhib = cancer stem cell viability inhibitors, primary screen, luminescence | cancer stem cell-like cells viability | inhibition, % at 7.5 µM | hit rate 1.1% among 300,000 | AID 2717, 2010; in the data active = inhibition above about 75%; inconclusive = no clear call, values can overlap the other calls; tested in HMLE shEcad cells
Beta cell apopt = inhibitors of cytokine-induced beta cell apoptosis, primary screen, luminescence; INS-1E cytokine-induced death, ATP luminescence, 48 h; percent of positive-control rescue, neutral wells zero; protection from apoptosis, % (test concentration not listed); hit rate 0.8% among 300,000; AID 435005, 2010;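 active = Every replicate reaches about 75%, or at least half do and their mean reaches it too, limit read from the data; inconclusive = At least half of replicates reach the limit but their mean does not; inactive = Under half of replicates reach the limit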;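 also: 0% = cytokine-treated negative control wells and 100% = positive control rescue; higher means more ATP so stronger rescue from cytokine killing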
PREPL inhibitor = PREPL enzyme inhibitors, primary screen, biochemical, fluorescence polarization; Prolyl endopeptidase-like (Homo sapiens), Q4J6C6; recombinant PREPL, fluorescence polarization activity-based probe; inhibition, % at 5.96 µM; hit rate 0.68% among 320,000; AID 2751, 2010; in the data active = inhibition above about 43%;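 also: 0% = enzyme with DMSO and 100% = wells lacking enzyme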
Target sequence (Q4J6C6 whole entry, looked up): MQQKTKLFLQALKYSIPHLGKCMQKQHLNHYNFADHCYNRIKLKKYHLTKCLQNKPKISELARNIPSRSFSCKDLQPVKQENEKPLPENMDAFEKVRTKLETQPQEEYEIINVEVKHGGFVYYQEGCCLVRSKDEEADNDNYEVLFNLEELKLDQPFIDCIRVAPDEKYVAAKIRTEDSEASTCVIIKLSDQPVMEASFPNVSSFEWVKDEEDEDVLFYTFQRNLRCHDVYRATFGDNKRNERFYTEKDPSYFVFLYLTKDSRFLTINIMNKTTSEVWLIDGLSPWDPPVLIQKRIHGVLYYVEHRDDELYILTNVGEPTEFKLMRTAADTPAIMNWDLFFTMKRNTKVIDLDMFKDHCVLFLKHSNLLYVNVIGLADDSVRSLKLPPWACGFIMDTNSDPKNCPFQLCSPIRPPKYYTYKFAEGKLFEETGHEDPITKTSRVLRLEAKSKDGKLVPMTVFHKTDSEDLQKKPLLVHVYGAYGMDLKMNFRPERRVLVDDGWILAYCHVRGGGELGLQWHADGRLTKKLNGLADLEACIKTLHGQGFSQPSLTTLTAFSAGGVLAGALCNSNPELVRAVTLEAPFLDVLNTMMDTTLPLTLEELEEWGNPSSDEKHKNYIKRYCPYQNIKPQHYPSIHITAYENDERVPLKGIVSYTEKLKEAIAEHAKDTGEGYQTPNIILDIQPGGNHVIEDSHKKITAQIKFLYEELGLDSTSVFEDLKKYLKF
T cruzi inh = inhibitors of intracellular T. cruzi growth, primary screen, luminescence, NIH3T3 host cells; T. cruzi beta-gal in NIH3T3, 90 h; inhibition, % (test concentration not listed); hit rate 1.4% among 300,000; AID 1885, 2009;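 active = mean inhibition across valid replicates above about 55%, limit read from the data; inconclusive = mean below that limit but half or more replicates reach it; inactive = mean below it, under half of replicates reach it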;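 also: signal also drops with host cell toxicity which is not excluded here; 0% = plate median of DMSO wells and 100% = zero luminescence signal; higher percent means less beta-gal luminescence so fewer parasites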
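System: NIH/3T3 fibroblasts plus reporter T. cruzi. Medium: DMEM plus 2% FBS. Probe or stimulus: 5000 reporter trypomastigotes per well. Compound: single 50 nL compound addition per well in DMSO. Incubation: co-culture of at least 90 h after 3 h attachment. Detection: GalScreen β-gal luminescence, detergent lysis, 60 min. Evaluation: parasite load inhibition, %.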
* marks the source's active call; other numbers are inactive results. A selection: hits, their analogues and other compounds. The true share with any hit is near 6.7%.

What do the screens show for `O=C(NCc1nnc(SCC(=O)N2CCN(c3ccccc3)CC2)o1)c1c(F)cccc1F`?
GRIN3A LBD mod: 1; CSC inhib: 11; Beta cell apopt: -4; PREPL inhibitor: -21; T cruzi inh: 8

How did Cc1ccc(-c2c[n+](Cc3ccc(Cl)c(Cl)c3)c3n2CCC3)cc1 do in these assays?
GRIN3A LBD mod: 0; CHOP inhibitor: -12; CSC inhib: 33; Beta cell apopt: 89*; PREPL inhibitor: 18; T cruzi inh: 49

Results for c1ccc(-c2nc(NCc3cccs3)c3ccccc3n2)cc1 ?
GRIN3A LBD mod: 18*; CSC inhib: -2; Beta cell apopt: 4; PREPL inhibitor: 0; T cruzi inh: 29

Results for CCOC(=O)c1ccc(N=c2sc(C(=O)OC)cc(=O)n2Cc2ccco2)cc1 ?
GRIN3A LBD mod: 2; CHOP inhibitor: 12; CSC inhib: 92*; Beta cell apopt: 13; PREPL inhibitor: -10; T cruzi inh: 42

How did CCOc1ccc(NC(=S)NC(C)C(c2ccccc2)N2CCN(C)CC2)cc1 (centres undefined) do in these assays?
GRIN3A LBD mod: 1; CHOP inhibitor: 4; PREPL inhibitor: 9; T cruzi inh: -17

Results for Cc1cc(Br)ccc1OCC(=O)NNC(=O)c1cnccn1 ?
GRIN3A LBD mod: -1; CHOP inhibitor: -23; CSC inhib: 7; Beta cell apopt: -3; PREPL inhibitor: -5; T cruzi inh: -47

How did CC(=O)O[C@H]1C(=O)[C@@]2(C)C([C@H](OC(=O)c3ccccc3)[C@]3(O)C[C@H](OC(=O)[C@H](O)[C@@H](NC(=O)c4ccccc4)c4ccccc4)C(C)=C1C3(C)C)[C@]1(OC(C)=O)CO[C@@H]1C[C@@H]2O (some centres undefined) do in these assays?
CHOP inhibitor: 88*

What do the screens show for `CCCc1[nH]n(-c2ccc([N+](=O)[O-])cc2)c(=O)c1C=NCCc1c[nH]c2ccccc12`?
GRIN3A LBD mod: 22*; CHOP inhibitor: -7; CSC inhib: 24; Beta cell apopt: -6; PREPL inhibitor: 33; T cruzi inh: 24

Results for Nc1nc(-c2ccccn2)nc(N)c1Cc1ccc(Cl)cc1Cl ?
GRIN3A LBD mod: -2; CHOP inhibitor: 46; CSC inhib: -10; Beta cell apopt: 96*; PREPL inhibitor: 27; T cruzi inh: 73*

How did Cc1ccc(C(=O)OCc2nnc(-c3ccccc3)o2)s1 do in these assays?
GRIN3A LBD mod: -1; CSC inhib: -3; Beta cell apopt: -2; PREPL inhibitor: 3; T cruzi inh: -11

How did CCOC(=O)C1=C(COC(=O)c2ccc(Br)c(S(=O)(=O)N3CCOCC3)c2)NC(=O)NC1C (centres undefined) do in these assays?
GRIN3A LBD mod: -1

How did O=C(N/N=C/c1cccnc1)c1ccc(Cl)c(Cl)c1 do in these assays?
GRIN3A LBD mod: 14*; CSC inhib: -3; PREPL inhibitor: 12; T cruzi inh: 7

Results for O=C(CSc1nc2ncccc2[nH]1)Nc1ccc2c(c1)OCO2 ?
GRIN3A LBD mod: 2; CHOP inhibitor: -13; CSC inhib: -7; PREPL inhibitor: 1; T cruzi inh: -12

What do the screens show for `CCc1cccc(C)c1NC(=O)COC(=O)c1c2c(nc3ccccc13)/C(=C\c1cccs1)CCC2`?
GRIN3A LBD mod: -1; CHOP inhibitor: 22; CSC inhib: 33; Beta cell apopt: 13; PREPL inhibitor: -11; T cruzi inh: 59*

What do the screens show for `O=C1N=c2ccccc2=C1c1sc(=S)n(NC(=O)c2ccccc2)c1O`?
GRIN3A LBD mod: 31*; CHOP inhibitor: 94*; CSC inhib: -1; Beta cell apopt: -1; PREPL inhibitor: 9; T cruzi inh: -4

How did CCN(CC)S(=O)(=O)c1cccc(C(=O)Nc2cc(C)on2)c1 do in these assays?
GRIN3A LBD mod: -1; CSC inhib: -9; Beta cell apopt: -9; PREPL inhibitor: -2; T cruzi inh: 2

What do the screens show for `Cc1ccc2c(=O)c(C(=O)NCc3cccs3)c[nH]c2c1`?
GRIN3A LBD mod: 0; CHOP inhibitor: -4; CSC inhib: 2; PREPL inhibitor: 74*; T cruzi inh: -5

What do the screens show for `Cc1nn(-c2ccccc2)c(C)c1/C=N/NC(=O)CSc1nc2ccccc2c(=O)n1-c1ccc(Br)cc1`?
GRIN3A LBD mod: -2; CHOP inhibitor: 85*; CSC inhib: 27; Beta cell apopt: 62; PREPL inhibitor: -5; T cruzi inh: 22

What do the screens show for `CCC1CCCCN1C(=O)c1ccc(OC2CCN(C(=O)CCOC)CC2)cc1` (centres undefined)?
GRIN3A LBD mod: 1; CSC inhib: 8; Beta cell apopt: 2; PREPL inhibitor: 19; T cruzi inh: 21

What do the screens show for `CC(NC(=O)c1ccc(OC2CCN(S(=O)(=O)N(C)C)CC2)cc1)C1CC1` (centres undefined)?
GRIN3A LBD mod: 1; CHOP inhibitor: 10; Beta cell apopt: 4; PREPL inhibitor: 6; T cruzi inh: 2

What do the screens show for `COc1ccccc1N=c1oc2c(OC)cccc2cc1C(=O)NCc1ccco1`?
GRIN3A LBD mod: 2; CHOP inhibitor: 83*; CSC inhib: -17; Beta cell apopt: -1; PREPL inhibitor: 8; T cruzi inh: 21

Results for CCOc1ccc(OCCCC(=O)NCCc2ccc(OC)cc2)cc1 ?
GRIN3A LBD mod: 34*; CSC inhib: -9; Beta cell apopt: -11; PREPL inhibitor: 2; T cruzi inh: -14

Results for Cc1ccc(C)c(NC(=O)CN(C)C(=O)c2ccccc2OCc2c(C)noc2C)c1 ?
GRIN3A LBD mod: 0; CSC inhib: -10; Beta cell apopt: 0; PREPL inhibitor: 0

How did O=C(Nc1ccc2nc3n(c(=O)c2c1)CCCCC3)c1c(F)ccc([N+](=O)[O-])c1F do in these assays?
GRIN3A LBD mod: -2; CSC inhib: 116*; Beta cell apopt: 105*; PREPL inhibitor: 14; T cruzi inh: 10

Results for O=C1c2ccccc2C(=O)c2c1ccc(C(=O)N1CCCCC1)c2NCCO ?
GRIN3A LBD mod: 12*; CHOP inhibitor: 41; CSC inhib: 13; Beta cell apopt: 7; PREPL inhibitor: 11; T cruzi inh: 11

Results for CCOC(=O)N1CCN(C(=O)/C=C/c2cccc([N+](=O)[O-])c2)CC1 ?
GRIN3A LBD mod: -1; CHOP inhibitor: 0; CSC inhib: -5; Beta cell apopt: -2; PREPL inhibitor: 5; T cruzi inh: -7

What do the screens show for `CC(OC(=O)CCc1nc2ccccc2c(=O)[nH]1)C(=O)c1ccc(Br)cc1` (centres undefined)?
GRIN3A LBD mod: -1; CHOP inhibitor: 9; PREPL inhibitor: -17; T cruzi inh: -14
